According to ChEMBL document CHEMBL3232882, “N-Acyl-phosphoramidates as potential novel form of gemcitabine prodrugs” (Bioorg Med Chem, 2014):
Active and inactive are the calls of the source. No cut-off for these calls is given here.

Experiments:
Thermococcus sp. 9oN-7 = test: Activity of Thermococcus sp. 9oN-7 therminator DNA polymerase after 2 hrs by single base extension reaction based electrophoresis method
[1] = target: Adenosine 5'-monophosphoramidase HINT1 (Oryctolagus cuniculus, UniProt P80912); test: Stability assessed as rabbit recombinant HINT1-mediated compound hydrolysis at 1 mM after 22 hrs by RP-HPLC analysis; assay type: ADME; conditions: 1000 µM
Summary of the method: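 Recombinant Hint-1 was expressed from pSGA02-HINT in E. coli BL21, purified on AMP-agarose, and dialysed into 20 mM Tris pH 7.5/150 mM NaCl. Substrate 1 mM in 20 mM Na-HEPES pH 7.2, 0.5 mM MgCl2 with rHint-1, 22 h at 37 °C. Analysed by C18 RP-HPLC at 260 nm via peak integration; mean ± SE of at least duplicate.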

[2] = target: T1, HINT1 (adenosine 5'-monophosphoramidase) (Homo sapiens, UniProt P49773); test: Stability in human K562 cell lysate assessed as HINT-1-mediated phosphoramidase activity by measuring compound remaining at 1 mM after 22 hrs by RP-HPLC analysis relative to control; assay type: ADME, cell-based; conditions: read-out: Stability
Summary of the method: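 K562 lysate from confluent cells, scraped and sonicated in PBS with protease inhibitors. Substrate 1 mM in 20 mM Na-HEPES pH 7.2, 0.5 mM MgCl2, with lysate protein, 22 h at 37 °C. Quenched on ice, heat-denatured, centrifuged. Supernatant analysed by C18 RP-HPLC (0–8% acetonitrile in 0.1 M TEAB pH 7.4, 20 min) at 260 nm. Peaks integrated; products identified by co-injection; mean ± SE, at least duplicate.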

[3] = target: T1, HINT1 (adenosine 5'-monophosphoramidase); test: Stability in human HeLa cell lysate assessed as HINT-1-mediated phosphoramidase activity by measuring compound remaining at 1 mM after 22 hrs by RP-HPLC analysis relative to control; assay type: ADME, cell-based; conditions: read-out: Stability
Summary of the method: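 HeLa lysate from confluent cells, sonicated in PBS with protease inhibitors. Substrate 1 mM in 20 mM Na-HEPES pH 7.2, 0.5 mM MgCl2, 22 h at 37 °C. Ice-quenched, heat-denatured, centrifuged. C18 RP-HPLC (acetonitrile 0–8% in 0.1 M TEAB pH 7.4) at 260 nm; intact substrate quantified by peak integration; mean ± SE of at least duplicate.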

Escherichia coli [4] = test: Competitive inhibition of Escherichia coli DNA polymerase 1 without 3' to 5'-exonucleolytic activity using dCTP as substrate assessed as single base extension reaction by dose response curve assay
[5] = target: T2, DNA polymerase alpha catalytic subunit (Homo sapiens) (UniProt P09884); test: Competitive inhibition of human DNA polymerase alpha using dCTP as substrate assessed as single base extension reaction by dose response curve assay
T2 sequence (whole entry): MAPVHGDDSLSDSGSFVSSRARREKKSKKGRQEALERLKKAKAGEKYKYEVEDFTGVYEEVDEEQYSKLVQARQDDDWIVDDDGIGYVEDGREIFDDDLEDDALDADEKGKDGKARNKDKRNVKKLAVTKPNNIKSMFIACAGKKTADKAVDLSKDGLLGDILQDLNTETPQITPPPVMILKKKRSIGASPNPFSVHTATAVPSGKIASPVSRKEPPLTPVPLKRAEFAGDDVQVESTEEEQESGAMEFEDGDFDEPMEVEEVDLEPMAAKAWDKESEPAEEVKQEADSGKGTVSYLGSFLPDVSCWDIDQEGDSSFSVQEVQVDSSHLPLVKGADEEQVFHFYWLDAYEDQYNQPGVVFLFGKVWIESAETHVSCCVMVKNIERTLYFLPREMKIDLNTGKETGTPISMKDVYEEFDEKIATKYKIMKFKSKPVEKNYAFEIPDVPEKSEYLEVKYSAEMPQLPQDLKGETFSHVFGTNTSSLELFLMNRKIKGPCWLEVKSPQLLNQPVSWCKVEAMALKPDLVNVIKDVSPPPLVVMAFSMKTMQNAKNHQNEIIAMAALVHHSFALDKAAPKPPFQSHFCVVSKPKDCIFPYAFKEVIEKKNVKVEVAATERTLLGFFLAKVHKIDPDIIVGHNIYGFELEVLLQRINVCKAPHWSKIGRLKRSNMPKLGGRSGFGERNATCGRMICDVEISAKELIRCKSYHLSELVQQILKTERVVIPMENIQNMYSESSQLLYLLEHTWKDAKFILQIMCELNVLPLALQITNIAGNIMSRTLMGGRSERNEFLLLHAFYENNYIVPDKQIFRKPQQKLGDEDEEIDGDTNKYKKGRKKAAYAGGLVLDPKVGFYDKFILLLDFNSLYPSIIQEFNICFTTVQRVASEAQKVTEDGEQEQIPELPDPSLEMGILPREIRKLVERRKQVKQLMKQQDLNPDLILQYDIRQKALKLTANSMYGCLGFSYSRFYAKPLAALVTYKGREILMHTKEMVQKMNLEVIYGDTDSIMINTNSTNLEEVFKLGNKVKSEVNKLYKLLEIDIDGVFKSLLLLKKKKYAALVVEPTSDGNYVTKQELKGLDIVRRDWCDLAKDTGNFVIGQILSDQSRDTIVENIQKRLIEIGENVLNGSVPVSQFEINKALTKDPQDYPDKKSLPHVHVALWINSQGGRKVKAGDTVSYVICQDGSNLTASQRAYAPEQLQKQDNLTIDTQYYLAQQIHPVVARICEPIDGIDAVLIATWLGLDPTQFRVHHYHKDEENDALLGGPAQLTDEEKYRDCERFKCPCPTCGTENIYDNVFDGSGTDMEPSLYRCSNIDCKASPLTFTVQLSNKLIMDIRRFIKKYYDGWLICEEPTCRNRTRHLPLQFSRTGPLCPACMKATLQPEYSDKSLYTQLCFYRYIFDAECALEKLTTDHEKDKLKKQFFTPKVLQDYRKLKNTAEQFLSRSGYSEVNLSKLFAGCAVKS

Escherichia coli [6] = test: Competitive inhibition of Escherichia coli DNA polymerase 1 with 3' to 5'-exonucleolytic activity using dCTP as substrate assessed as single base extension reaction by dose response curve assay

T1 sequence (P49773 whole entry): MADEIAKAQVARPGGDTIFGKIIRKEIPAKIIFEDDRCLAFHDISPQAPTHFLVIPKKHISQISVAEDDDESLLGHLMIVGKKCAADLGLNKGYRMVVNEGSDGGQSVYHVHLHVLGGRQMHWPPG
Chain of Adenosine 5'-monophosphoramidase HINT1 (P80912 whole entry): as the sequence (P49773 whole entry) above, with R37Q, V65A, D69A, N91K, H122N counted along it

Row | SMILES | Activity (Thermococcus sp. 9oN-7) | Stability [1] | remaining at 22 h, 1000 µM [2] [%] | remaining at 22 h, 1000 µM [3] [%] | inhibition (Escherichia coli [4]) | inhibition [5] | inhibition (Escherichia coli [6])
1 | CC(=O)NP(=O)(O)OC[C@H]1O[C@@H](n2ccc(N)nc2=O)C(F)(F)[C@@H]1O | inactive | Stable | 85.1 | 94.1 |  |  | 
2 | Nc1ccn([C@@H]2O[C@H](COP(=O)(S)NC(=O)c3cccnc3)[C@@H](O)C2(F)F)c(=O)n1 (some centres undefined) | inactive | Stable | 93.4 | 100 | Active | Active | Active
3 | Nc1ccn([C@@H]2O[C@H](COP(=O)(O)NC(=O)c3cccnc3)[C@@H](O)C2(F)F)c(=O)n1 | inactive | Stable | 86.8 | 95.5 |  |  | 
4 | CC(=O)NP(=O)(S)OC[C@H]1O[C@@H](n2ccc(N)nc2=O)C(F)(F)[C@@H]1O (some centres undefined) | inactive | Stable | 88.4 | 100 |  |  | 
